Assays:
Assay type in all cases: functional
[1] = system: OVCAR-4; assay: Growth inhibition of human OVCAR-4 cells assessed as cell growth at 0.01 uM incubated for 48 hrs by sulforhodamine B assay relative to control; details: read-out: Activity
[2] = system: HOP-92; assay: Growth inhibition of human HOP-92 cells assessed as cell growth at 0.01 uM incubated for 48 hrs by sulforhodamine B assay relative to control; details: read-out: Activity
[3] = system: CAKI-1; assay: Growth inhibition of human CAKI-1 cells assessed as cell growth at 0.01 uM incubated for 48 hrs by sulforhodamine B assay relative to control; details: read-out: Activity
Procedure, shortened: (§1)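 NCI Developmental Therapeutics Program NCI60 panel. Compounds that were active in the 10 µM one-dose screen went on to dose–response testing. Growth at each concentration is expressed relative to untreated control (100%). GI50 (concentration giving 50% of maximal inhibition of proliferation) and TGI (concentration giving total growth inhibition) were derived from the curves.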

[4] = system: MDA-MB-231; assay: Growth inhibition of human MDA-MB-231 cells assessed as cell growth at 1 uM incubated for 48 hrs by sulforhodamine B assay relative to control; details: read-out: Activity
[5] = system: SNB-75; assay: Growth inhibition of human SNB-75 cells incubated for 48 hrs by sulforhodamine B assay
Procedure, shortened: (§2)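 NCI DTP 60-line human tumour panel. Dose-response curves were run only for ligands active in the initial 10 µM screen. GI50 (concentration giving 50% of maximal inhibition of proliferation) and TGI (concentration giving total growth inhibition) were derived from these curves.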

[6] = system: OVCAR-3; assay: Growth inhibition of human OVCAR-3 cells assessed as cell growth at 0.1 uM incubated for 48 hrs by sulforhodamine B assay relative to control; details: read-out: Activity
[7] = system: BT-549; assay: Growth inhibition of human BT-549 cells incubated for 48 hrs by sulforhodamine B assay; details: for CC50: read-out: LC50 (the source's name); procedure, shortened: as §1
[8] = system: RXF 393; assay: Growth inhibition of human RXF 393 cells assessed as cell growth at 0.1 uM incubated for 48 hrs by sulforhodamine B assay relative to control; details: read-out: Activity
[9] = system: UO-31; assay: Growth inhibition of human UO-31 cells assessed as cell growth at 100 uM incubated for 48 hrs by sulforhodamine B assay relative to control; details: read-out: Activity
[10] = system: SN12C; assay: Growth inhibition of human SN12C cells incubated for 48 hrs by sulforhodamine B assay; details: for CC50: read-out: LC50 (the source's name); procedure, shortened: as §2
[11] = system: UACC-257; assay: Growth inhibition of human UACC-257 cells incubated for 48 hrs by sulforhodamine B assay; procedure, shortened: as §2
[12] = system: SK-MEL-28; assay: Growth inhibition of human SK-MEL-28 cells assessed as cell growth at 0.01 uM incubated for 48 hrs by sulforhodamine B assay relative to control; details: read-out: Activity
[13] = system: OVCAR-5; assay: Growth inhibition of human OVCAR-5 cells assessed as cell growth at 100 uM incubated for 48 hrs by sulforhodamine B assay relative to control; details: read-out: Activity
[14] = system: SK-MEL-5; assay: Growth inhibition of human SK-MEL-5 cells assessed as cell growth at 0.1 uM incubated for 48 hrs by sulforhodamine B assay relative to control; details: read-out: Activity
[15] = system: UACC-62; assay: Growth inhibition of human UACC-62 cells assessed as cell growth at 0.01 uM incubated for 48 hrs by sulforhodamine B assay relative to control; details: read-out: Activity
[16] = system: OVCAR-8; assay: Growth inhibition of human OVCAR-8 cells assessed as cell growth at 0.1 uM incubated for 48 hrs by sulforhodamine B assay relative to control; details: read-out: Activity
[17] = system: MDA-MB-231; assay: Growth inhibition of human MDA-MB-231 cells assessed as cell growth at 0.1 uM incubated for 48 hrs by sulforhodamine B assay relative to control; details: read-out: Activity
[18] = system: HT-29; assay: Growth inhibition of human HT-29 cells assessed as cell growth at 1 uM incubated for 48 hrs by sulforhodamine B assay relative to control; details: read-out: Activity
[19] = system: SW-620; assay: Growth inhibition of human SW-620 cells assessed as cell growth at 0.1 uM incubated for 48 hrs by sulforhodamine B assay relative to control; details: read-out: Activity
[20] = system: CCRF-CEM; assay: Growth inhibition of human CCRF-CEM cells assessed as cell growth at 100 uM incubated for 48 hrs by sulforhodamine B assay relative to control; details: read-out: Activity; procedure, shortened: as §1
[21] = system: NCI-H23; assay: Growth inhibition of human NCI-H23 cells assessed as cell growth at 0.01 uM incubated for 48 hrs by sulforhodamine B assay relative to control; details: read-out: Activity
[22] = system: HCT-116; assay: Growth inhibition of human HCT-116 cells assessed as cell growth at 100 uM incubated for 48 hrs by sulforhodamine B assay relative to control; details: read-out: Activity
[23] = system: SW-620; assay: Growth inhibition of human SW-620 cells assessed as cell growth at 100 uM incubated for 48 hrs by sulforhodamine B assay relative to control; details: read-out: Activity
[24] = system: SK-MEL-2; assay: Growth inhibition of human SK-MEL-2 cells assessed as cell growth at 0.01 uM incubated for 48 hrs by sulforhodamine B assay relative to control; details: read-out: Activity
[25] = system: SF-539; assay: Growth inhibition of human SF-539 cells assessed as cell growth at 0.01 uM incubated for 48 hrs by sulforhodamine B assay relative to control; details: read-out: Activity
[26] = system: RPMI-8226; assay: Growth inhibition of human RPMI-8226 cells incubated for 48 hrs by sulforhodamine B assay; procedure, shortened: as §2
[27] = system: HCC 2998; assay: Growth inhibition of human HCC 2998 cells assessed as cell growth at 0.1 uM incubated for 48 hrs by sulforhodamine B assay relative to control; details: read-out: Activity; procedure, shortened: as §1
[28] = system: SNB-75; assay: Growth inhibition of human SNB-75 cells assessed as cell growth at 0.01 uM incubated for 48 hrs by sulforhodamine B assay relative to control; details: read-out: Activity
[29] = system: RXF 393; assay: Growth inhibition of human RXF 393 cells assessed as cell growth at 0.01 uM incubated for 48 hrs by sulforhodamine B assay relative to control; details: read-out: Activity
[30] = system: NCI-H322M; assay: Growth inhibition of human NCI-H322M cells assessed as cell growth at 0.1 uM incubated for 48 hrs by sulforhodamine B assay relative to control; details: read-out: Activity
[31] = system: OVCAR-4; assay: Growth inhibition of human OVCAR-4 cells incubated for 48 hrs by sulforhodamine B assay; details: for CC50: read-out: LC50 (the source's name); procedure, shortened: as §2
[32] = system: OVCAR-8; assay: Growth inhibition of human OVCAR-8 cells assessed as cell growth at 100 uM incubated for 48 hrs by sulforhodamine B assay relative to control; details: read-out: Activity
[33] = system: NCI/ADR-RES; assay: Growth inhibition of human NCI/ADR-RES cells incubated for 48 hrs by sulforhodamine B assay; details: for CC50: read-out: LC50 (the source's name)
Procedure, shortened: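 NCI60 panel at the NCI Developmental Therapeutics Program. Only compounds active in the 10 µM screen went to dose-response testing. GI50, the concentration giving 50% of maximal inhibition of proliferation, and TGI, the concentration giving total growth inhibition, were derived from the dose-response curves.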

[34] = system: SF-295; assay: Growth inhibition of human SF-295 cells assessed as cell growth at 0.1 uM incubated for 48 hrs by sulforhodamine B assay relative to control; details: read-out: Activity

## COc1cccc(NC(=O)c2sc3nc4c(cc3c2N)CN(Cc2ccccc2)CC4)c1
[1]
  growth at 0.01 µM: 86%
[2]
  growth at 0.01 µM: 90%
[3]
  growth at 0.01 µM: 87%
[4]
  growth at 1 µM: 78%
[5]
  GI50: 1.73 µM
  LC50: 33.7 µM
  TGI: 4.71 µM
[6]
  growth at 0.1 µM: 103%
[7]
  GI50: 2.83 µM
  TGI: 26.2 µM
  CC50: > 100 µM
[8]
  growth at 0.1 µM: 95%
[9]
  growth at 100 µM: -23%
[10]
  GI50: 11.2 µM
  TGI: > 100 µM
  CC50: > 100 µM
[11]
  GI50: 6.52 µM
  LC50 (concentration killing 50% of cells): > 100 µM
  TGI: > 100 µM
[12]
  growth at 0.01 µM: 97%
[13]
  growth at 100 µM: 34%
[14]
  growth at 0.1 µM: 90%
[15]
  growth at 0.01 µM: 94%
[16]
  growth at 0.1 µM: 100%
[17]
  growth at 0.1 µM: 98%
[18]
  growth at 1 µM: 96%
[19]
  growth at 0.1 µM: 99%
[20]
  growth at 100 µM: 21%
[21]
  growth at 0.01 µM: 100%
[22]
  growth at 100 µM: 2%
[23]
  growth at 100 µM: -5%
[24]
  growth at 0.01 µM: 106%
[25]
  growth at 0.01 µM: 86%
[26]
  GI50: 38.9 µM
  LC50: > 100 µM
  TGI: > 100 µM
[27]
  growth at 0.1 µM: 98%
[28]
  growth at 0.01 µM: 88%
[29]
  growth at 0.01 µM: 97%
[30]
  growth at 0.1 µM: 96%
[31]
  GI50: 2.68 µM
  TGI: 19.7 µM
  CC50: > 100 µM
[32]
  growth at 100 µM: -2%
[33]
  GI50: 2.4 µM
  TGI: 33.3 µM
  CC50: > 100 µM
[34]
  growth at 0.1 µM: 90%

## Cc1cccc(NC(=O)c2sc3nc4c(cc3c2N)C(=O)CCC4)c1
[1]
  growth at 0.01 µM: 90%
[2]
  growth at 0.01 µM: 87%
[3]
  growth at 0.01 µM: 89%
[4]
  growth at 1 µM: 40%
[5]
  GI50: 0.23 µM
  LC50: > 100 µM
  TGI: ≥ 100 µM
[6]
  growth at 0.1 µM: 81%
[7]
  TGI: ≥ 100 µM
  CC50: > 100 µM
[8]
  growth at 0.1 µM: 69%
[9]
  growth at 100 µM: -23%
[10]
  GI50: 0.695 µM
  TGI: ≥ 100 µM
  CC50: > 100 µM
[11]
  GI50: ≥ 0.148 µM
  LC50 (concentration killing 50% of cells): > 100 µM
  TGI: > 100 µM
[12]
  growth at 0.01 µM: 93%
[13]
  growth at 100 µM: -20%
[14]
  growth at 0.1 µM: 44%
[15]
  growth at 0.01 µM: 94%
[16]
  growth at 0.1 µM: 98%
[17]
  growth at 0.1 µM: 76%
[18]
  growth at 1 µM: 2%
[19]
  growth at 0.1 µM: 60%
[20]
  growth at 100 µM: -7%
[21]
  growth at 0.01 µM: 99%
[22]
  growth at 100 µM: 10%
[23]
  growth at 100 µM: 3%
[24]
  growth at 0.01 µM: 101%
[25]
  growth at 0.01 µM: 90%
[26]
  GI50: 0.57 µM
  LC50: > 100 µM
  TGI: > 100 µM
[27]
  growth at 0.1 µM: 80%
[28]
  growth at 0.01 µM: 80%
[29]
  growth at 0.01 µM: 97%
[30]
  growth at 0.1 µM: 84%
[31]
  TGI: ≥ 100 µM
  CC50: > 100 µM
[32]
  growth at 100 µM: -30%
[33]
  GI50: 0.23 µM
  TGI: ≥ 100 µM
  CC50: > 100 µM
[34]
  growth at 0.1 µM: 60%

Source: ChEMBL document CHEMBL4715736, “Identification of anticancer agents based on the thieno[2,3-b]pyridine and 1H-pyrazole molecular scaffolds” (2016)
